Data from ChEMBL document CHEMBL4513216, “Probing the Open Global Health Chemical Diversity Library for Multistage-Active Starting Points for Next-Generation Antimalarials” (ACS Infect Dis, 2020).

Assay: Toxicity liver stage against HepG2, at 10uM
Type: cell-based
Set-up: test concentration 10 uM, cell line HepG2-A16-CD81EGFP
Details: human, HepG2-A16-CD81EGFP cells; read-out: INHIBITION
Outline: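 Uninfected HepG2-A16-CD81EGFP cells, 3 × 10^3 per well, 1536-well, plated on prespotted compound at 10 μM final, parasite-free screening media added to match infected plates; puromycin 10 μM positive, DMSO 0.5% negative; run in parallel with 48 h PbLuc assay at 37 °C, 5% CO2; viability by CellTiter-Glo luminescence, normalized to controls.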

Row | SMILES | cytotoxicity at 10 µM
1 | CCOc1ccc(NC(=O)c2cnc(N3CCCC3)nc2C)cc1 | -7.81%
2 | O=C1c2cccnc2OC(CN2CCOCC2)CN1Cc1cccs1 (stereo unspecified) | -3.35%
3 | COc1ccc(CN2CC(O)CN(C(=O)OCC(C)C)CC2=O)cc1 (stereo unspecified) | -7.34%
4 | CS(=O)(=O)NCC(Cc1cccc(F)c1)N1CCNC1=O (stereo unspecified) | -2.91%
5 | O=S(=O)(Nc1cnc(N2CCCC2)nc1)c1ccc(F)cc1F | -14.4%
6 | Cn1cnc(S(=O)(=O)NCC2(O)CCc3ccccc3C2)c1 (stereo unspecified) | -4.2%
7 | Cn1cnnc1S(=O)(=O)C1CCN(S(=O)(=O)c2ccccc2F)CC1 | -2.08%
8 | O=C(Cn1nc(Br)nc1Br)N1CCOCC1 | -1.14%
9 | CSCCC(CO)NC(=O)c1sc(-c2ccccc2Cl)nc1C (stereo unspecified) | 1.11%
10 | O=C(Cn1ccc2ccccc21)NCc1ccc(C(=O)O)cc1 | -6.13%
11 | O=C1CC(N2CCN(c3ccccc3O)CC2)C(=O)N1Cc1cccs1 (stereo unspecified) | -0.872%
12 | Cc1ccc(Cl)cc1N1CCN(CC(=O)NCc2ccco2)CC1 | 1.67%
13 | CC(NC(=O)C(C)(C)C)c1cc(O)nc(-c2cccnc2)n1 (stereo unspecified) | 6.5%
14 | Cn1ccnc1C(O)c1ccccc1N1CCN(Cc2cccs2)CC1 (stereo unspecified) | 5.03%
15 | CS(=O)(=O)c1cc(Cl)cnc1C1CCN(C(=O)C2CC2)CC1 | 8.21%
16 | Cc1ncsc1CN1CCOC(C)(C(N)=O)C1 (stereo unspecified) | 0.267%
17 | C[C@@H]1CN(c2nc(O)cc(Cc3ccccc3F)n2)C[C@H](C)O1 | 5.31%
18 | Cc1ccccc1C(O)CNC(=O)Cc1ccc(F)cc1 (stereo unspecified) | 5.8%
19 | COCCN(Cc1noc(-c2ccc(OC)cc2)n1)C1CC1 | 5.69%

Row | SMILES | cytotoxicity at 10 µM
20 | CC(=O)N1CCCN(CCCSCc2ccccc2)CC1 | -4.53%
21 | CCn1ccnc1CN1CCCN(C(=O)c2cncnc2C)CC1 | 5.65%
22 | Cn1c(CO)nnc1SCc1c(F)cccc1Br | -41.2%
23 | COCCCC(=O)NCc1cccc(NC(N)=O)c1 | 0.808%
24 | OCCN(Cc1cccnc1)c1ncc(Br)cn1 | 9.68%
25 | CC(NC(=O)NCCC1=CCCCC1)c1nncn1C (stereo unspecified) | -11.7%
26 | O=C(C1CCCO1)N1CCC(c2nc(-c3ccccc3)n[nH]2)CC1 (stereo unspecified) | -10.9%
27 | CC(CC(=O)NCCCn1cccn1)c1cccnc1 (stereo unspecified) | -1.66%
28 | COc1ccc(CNC(=O)CN2CCc3ccccc32)cc1 | 10.5%
29 | COCCC(C)NC(=O)N1CCC(n2ccc(C(F)(F)F)n2)CC1 (stereo unspecified) | -3.9%
30 | CCSc1cc(C(=O)NCC(C)(C)N(C)C)ccn1 | -13.4%
31 | CCOc1cncc(N(C)CC(=O)NC)n1 | 2.16%
32 | CC(C)c1nc(CSc2nnc(Cn3cncn3)o2)cs1 | 3.19%
33 | Cc1cc(CNC(=O)CCN2CCN(c3ccccn3)CC2)c(C)o1 | 1.71%
34 | O=C(CCc1ccco1)Nc1ccc(Br)cn1 | 81.2%
35 | Cc1cc(CSc2nc(=O)ccn2C(C)C)no1 | 14.9%
36 | CCn1cc(CNCCNc2ncc(Cl)cc2Cl)cn1 | -4.27%
37 | CC(C(=O)Nc1cc(F)ccc1F)N1CCN(Cc2ncc[nH]2)CC1 (stereo unspecified) | -15.8%
38 | CC(=O)c1ccc(Cl)c(Cl)c1OCC(=O)NC(C)C | -9.66%

Row | SMILES | cytotoxicity at 10 µM
39 | CC(C)N(C)CCCNC(=O)c1cnc(-c2ccccc2)nc1 | -6.13%
40 | CC(C)(C)OC(=O)N1CCCC[C@H]1C(=O)NCc1nccs1 | -9.39%
41 | Cc1nc(C)n(C2CCCN(C(=O)CCCn3ccnc3)C2)n1 (stereo unspecified) | 2.24%
42 | CCn1nc(C)cc1C(=O)N1C[C@@H]2C[C@@H](c3nc(C)cs3)O[C@@H]2C1 | 3.39%
43 | O=C(C1CCOC1)N1CCC2(CC1)CN(Cc1nccs1)CCO2 (stereo unspecified) | -75%
44 | Cc1ccc(C(=O)N2CCN(C)C3(CCC(=O)N(C)CC3)C2)c(F)c1 (stereo unspecified) | -1.68%
45 | CCn1c(Cn2cncn2)nnc1C1CCN(C2CCOCC2)CC1 | 9.23%
46 | CCCN(Cc1cccnc1)C(=O)C1CCS(=O)(=O)CC1 | -9.03%
47 | Clc1ccc(-n2cnnc2CCCN2CCOCC2)cc1 | 5.52%
48 | CCc1nnc(NC(=O)c2ccc(C3CCCN3CC(C)C)s2)s1 (stereo unspecified) | 2.14%
49 | NC(=O)c1cnc2n1CCN(C(=O)c1ccc(Cn3cccc3)cc1)C2 | -1.5%
50 | Cc1nc(NC(=O)NC2CC(=O)N(C(C)C)C2)nn1C(C)C (stereo unspecified) | -1.55%
51 | COCC(=O)N1CCCN(C(=O)C2Cc3ccccc3CN2C)CC1 (stereo unspecified) | 4.28%
52 | CC(=O)N1CCN(Cc2ccc3c(c2)OCCO3)CC(O)C1 (stereo unspecified) | 4.14%
53 | Cc1cnccc1NCCNC(=O)[C@H]1CNC[C@H](C(=O)N2CCCC2)C1 | -124%
54 | CC(=O)N1CCCn2nc(CNS(=O)(=O)N3CCC(C)CC3)cc2C1 | 9.91%
55 | CNC(=O)Cc1ccc(-n2ccnc2-c2cccc(C(=O)O)c2)cc1 | -7.9%
56 | COc1ccc(-c2noc(Cn3cc(C)cn3)n2)c(OC)c1OC | -8.42%
